High-throughput results deposited in PubChem BioAssay by several laboratories.
In the library only some 1.9% were active in any assay of this set; here they are far more common.
NadD inh: NadD (S. aureus) enzyme inhibition; inhibition, % at 20 µM; 0.78% of 360,000 active; AID 602399; purified NadD enzyme, colorimetric absorbance read-out; in the data active means inhibition above about 26%
core dimer inh: HCV core protein dimerization inhibition. TR-FRET GST/Flag-core106 dimerization, 1536-well. inhibition, % at 5 µM. 0.33% of 300,000 active. AID 1899;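 active means inhibition above the mean of all tested compounds plus 3 SD, set per screening campaign, cut at about 45% in these data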
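test system = GST/Flag-tagged HCV core106 proteins | probe or stimulus = Eu donor and XL665 acceptor anti-tag antibodies | times = compound-protein-antibody incubation 4 h at 22.5 °C | signal = TR-FRET, excitation 340 nm, emission 617 and 671 nm | measure = percent inhibition of core106 dimerization signal | controls = wells lacking GST-core106 and wells with excess unlabelled core106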
Rce1 inh: yeast Ras-converting enzyme inhibition | yeast membranes, quenched prenylated peptide cleavage fluorescence | Q03530 | 0.27% of 290,000 active | calls only;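 active means fall in fluorescence gain of 50% or more versus controls, with final raw signal at or below 3038400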;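 further: plate controls were neutral control wells for no effect and wells lacking membranes for full effect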
Target sequence (Q03530 whole entry, looked up): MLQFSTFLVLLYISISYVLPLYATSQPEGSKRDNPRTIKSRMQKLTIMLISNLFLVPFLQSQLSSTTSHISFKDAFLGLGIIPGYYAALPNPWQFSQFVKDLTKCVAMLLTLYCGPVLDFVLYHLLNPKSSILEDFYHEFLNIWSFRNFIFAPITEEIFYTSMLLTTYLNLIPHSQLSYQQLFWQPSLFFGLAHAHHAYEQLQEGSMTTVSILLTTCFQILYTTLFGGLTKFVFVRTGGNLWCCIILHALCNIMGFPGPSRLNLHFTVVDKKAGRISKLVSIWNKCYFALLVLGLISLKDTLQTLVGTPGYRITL
TbMetRS inhib: blocks T. brucei methionyl-tRNA synthetase activity | purified T. brucei MetRS, ATP depletion, Kinase-Glo luminescence | inhibition, % at 11.9 µM | 0.4% of 360,000 active | AID 624268;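 active means inhibition above a per-plate cutoff of the control wells' mean inhibition plus 3 SD, cut at about 5.5% in these data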;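 further: 0% = DMSO wells median and 100% = median of wells with control inhibitor compound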
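Dosing: 11.9 µM compound single dose, 0.9% DMSO; Assay system: purified T. brucei MetRS enzyme; Measured by: Kinase-Glo luciferase luminescence reporting remaining unconsumed ATP; Schedule: 15 min plus 2 h at 25 °C.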
DSG3 Ab inh: human desmoglein-3 autoantibody binding inhibition; P32926; 0.48% of 310,000 active; binding (percent of control), % at 10 µM; DSG3-coupled beads, scFv-anti-DSG3-GFP binding, flow cytometry; stronger effect = lower value;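 active means binding more than 3 SD below its plate's average and above zero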;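 further: hits lower antibody fragment binding to DSG3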
NadD conf: confirmation of Staphylococcus aureus NadD inhibitors; shares compounds with NadD inh; purified S. aureus NadD, colorimetric enzyme assay; inhibition, % at 20 µM; 13% of 2,000 active; in the data active means inhibition mostly above about 42%, no sharp cut-off; inactive means mostly below about 42%
* marks the source's active call; other numbers are inactive results; i = inactive; ? = inconclusive; . = not tested or not shown.

SMILES | NadD inh | core dimer inh | Rce1 inh | TbMetRS inhib | DSG3 Ab inh | NadD conf
COCCn1c(=O)[nH]c(=O)c2c1nc(-c1ccc(-c3ccc(Cl)cc3[N+](=O)[O-])o1)n2Cc1ccccc1 | 44.8* | 54.8* | i | 1.3 | 95.8 | 12.9
Cn1c(=O)c2c([nH]c(=S)n2Cc2ccc(Cl)cc2)n(C)c1=O | 31.5* | 7.1 | i | -1.6 | 103.8 | 35.1
CCN(CC)C(=O)c1sc2nc(-c3cccs3)cc(-c3ccc(Cl)cc3)c2c1N | 43.8* | 15.7 | i | 0.3 | 105.5 | -4.8
O=C(Nc1ccccc1-c1ccccc1)c1cccc(C(F)(F)F)c1 | -3.2 | 1.6 | i | -1.1 | 88.5 | .
O=C(NCc1nc2ccccc2[nH]1)c1ccc(S(=O)(=O)N2CCCC2)cc1 | 4.3 | -1.4 | i | 2.4 | 107.0 | .
COc1ccc(/C=N/NC(=O)c2cc(Br)ccc2O)cc1Cn1cc(Cl)cn1 | 38.5* | 0.9 | i | 0.5 | 88.6 | 37.8
Cc1ccc([C@@H]2CC=C(C(=O)O)[C@H](c3ccc(F)cc3)N2S(=O)(=O)c2ccccc2C)cc1 | 41.9* | . | . | 0.1 | 104.7 | 35.6
O=C(CSc1nc2ccccc2s1)NNC(=S)Nc1ccc(Cl)cc1 | -0.6 | 7.7 | i | -0.1 | 98.3 | .
CC(C)C[C@@H](CN1CCC[C@H]1CN1C(=O)C(=O)NC[C@@H]1Cc1ccccc1)N1C[C@H](Cc2ccc(O)cc2)N(CC2CCCCCC2)C(=O)C1=O | 40.5* | . | . | -1.4 | . | 32.9
COc1ccccc1CNc1nc(Nc2cccc(-c3cnco3)c2)c2sccc2n1 | 40.0* | . | . | -0.1 | . | 14.7
Nc1ccc(O)c(-c2nc3ccccc3s2)c1 | 63.4* | 82.0* | i | 0.2 | 62.2 | 22.9
Cc1ccc(NS(=O)(=O)c2cc(NC(=O)c3ccc4c(c3)NC(=O)CS4)ccc2Cl)c(C)c1 | 37.4* | 37.4 | i | -0.2 | 100.8 | 52.2*
CCCCC1=CC2=CC(=O)C(C)(OC(=O)CC)C(=O)C2=CO1 (configuration not stated) | 32.6* | 17.7 | i | -0.1 | 94.6 | 45.3*
c1ccc(-c2csc3ncnc(N4CCN(Cc5ccc6c(c5)OCO6)CC4)c23)cc1 | -3.0 | 3.6 | i | -0.5 | ? | .
Cc1ccc(-c2csc3ncnc(SCc4ccc(C(=O)O)cc4)c23)cc1 | 31.9* | 37.6 | i | -0.2 | . | 43.9
COc1cc(C(=O)Nc2ccc3c(c2)C(=O)c2ccccc2C3=O)cc(OC)c1OC | -1.8 | 9.1 | i | -0.4 | 105.0 | .
Cc1ccc(C)c(S(=O)(=O)N2CCCOC2CNC(=O)C(=O)NCc2cccnc2)c1 (configuration not stated) | -4.1 | 0.1 | i | -0.4 | 91.8 | .
CC(C)C[C@@H](CN1CCCC1CN1C(=S)NC[C@@H]1Cc1ccccc1)N1C[C@H](Cc2ccc(O)cc2)N(CCc2ccccc2)C1=S (some centres not stated) | 45.2* | . | . | -0.7 | . | 12.5
O=C(CCc1nc(-c2ccccc2F)no1)Nc1cccnc1 | 66.3* | -1.9 | i | -0.2 | 112.1 | -3.7
CSc1ccccc1NC(=O)COc1ccc(Cl)cc1C | -0.7 | 0.3 | i | 0.0 | . | .
CCOc1ccc(C2C(C#N)=C(N)N(c3sc4c(c3C#N)CCCC4)C3=C2C(=O)CCC3)cc1 (configuration not stated) | 55.5* | 55.3* | i | 0.3 | 94.6 | 12.9
CCCc1cc2c(=O)c(-c3nc4ccccc4s3)c(COCC(=O)O)oc2cc1O | 29.8* | . | . | 0.0 | 97.0 | 30.3
CCc1c(C)sc(NC(=O)CSc2nc3c(c(C(F)(F)F)n2)CCc2ccccc2-3)c1C#N | -2.2 | 0.2 | . | -0.7 | 89.0 | .
CC(=O)Oc1ccc(N2C(=O)CC(N3CCOCC3)C2=O)cc1 (configuration not stated) | 7.8 | 1.2 | i | -1.0 | 103.9 | .
O=c1cc(CSc2nc(NCc3ccc(Cl)cc3)c3ccccc3n2)nc2ccc(Cl)cn12 | 32.8* | . | . | 0.7 | 95.2 | 14.8
SMILES | NadD inh | core dimer inh | Rce1 inh | TbMetRS inhib | DSG3 Ab inh | NadD conf
Oc1nc(Nc2cccc(Cl)c2)sc1/C=C1\C=Nc2ccccc21 | 17.6 | -0.9 | i | 0.8 | 111.7 | .
CCc1ccc(NC(=O)C(C)OC(=O)c2ccc(NS(=O)(=O)c3ccc(C)c([N+](=O)[O-])c3)cc2)cc1 (configuration not stated) | 45.1* | 35.4 | i | -1.3 | 112.6 | 45.9*
CCCCSc1nc2c(cnn2-c2ccc(C)c(C)c2)c(=O)[nH]1 | 1.3 | 27.7 | i | -0.1 | 99.8 | .
CC(C)(C)C(=O)NC1(C(F)(F)F)N=C2SCCN2C1=O (configuration not stated) | -0.9 | -3.4 | i | -0.4 | 100.6 | .
COc1ccc(CC(=O)NNC(=O)[C@@H]2CCCC[C@@H]2C(=O)O)cc1 | 1.5 | -2.5 | i | 0.0 | 104.8 | .
Cc1ccc(-n2nnnc2SCC(=O)N2CCc3ccccc3C2)c(C)c1 | -0.1 | 4.1 | i | -0.9 | 102.2 | .
CNC(=S)NNC(=O)c1cccc(C(F)(F)F)c1 | 9.7 | -1.4 | i | -0.7 | 98.0 | .
COc1cc(/C=N/NS(=O)(=O)c2ccc3ccccc3c2)ccc1OCCN1CCOCC1 | -6.6 | -8.6 | i | -1.2 | 115.2 | .
Brc1cnc2nc(SC/C=C/c3ccccc3)[nH]c2c1 | 3.5 | 4.5 | i | -0.6 | 96.4 | .
COC(=O)Cc1cc(=O)oc2cc(OC)ccc12 | -7.6 | -1.4 | i | -0.6 | 104.4 | .
CCOC(=O)c1c(NC(=O)COC(=O)c2cnccn2)sc(C(=O)NC)c1C | -7.2 | -2.0 | . | 0.3 | 116.4 | .
COc1ccccc1CNC(=O)Cn1cnnn1 | -3.2 | -2.9 | i | -0.7 | 109.2 | .
N#CC1=C(N)OC2=C(CC/C2=C\c2ccccc2Cl)C1c1ccccc1Cl (configuration not stated) | 15.7 | 14.8 | i | 0.1 | 107.8 | .
Cc1cc2nc(-c3ccc(SCC(=O)Nc4ccc(S(=O)(=O)N5CCCC5)cc4)nc3)[nH]c2cc1C | 39.9* | -61.8 | i | -0.2 | 109.3 | 11.4
Cc1ccc(OCc2n[nH]c(=S)n2C2CCCCC2)cc1 | 4.4 | -2.3 | i | -0.6 | 100.9 | .
S=c1[nH]nc(COc2ccc(Cl)cc2)n1C1CCCCC1 | 34.5* | 2.5 | i | -0.8 | 84.7 | 32.8
Cc1nn(-c2ccccc2)c(C)c1C(=O)OCC(=O)c1c(N)n(CC(C)C)c(=O)n(C)c1=O | -3.4 | 4.3 | i | 0.0 | 101.3 | .
CSc1nc(SCC(=O)O)c2sc3nc(-c4ccccc4)c4c(c3c2n1)CCC4 | 28.3* | . | i | -0.5 | 65.8* | -0.3
Cc1ccc(Cc2cnc(N3C(=N)SC(c4ccccc4)C3=O)s2)cc1 (configuration not stated) | 50.6* | 21.6 | i | 0.1 | 100.2 | 7.9
CCCCc1nc2ccccc2c(=O)n1NC(=O)c1c(O)c2c(n(CC(C)C)c1=O)CCCC2 | 33.0* | . | i | -0.9 | 99.5 | 14.3
Cc1c(C(=O)N2CC(C)OC(C)C2)oc2ccccc12 (configuration not stated) | -6.1 | -1.1 | i | -0.8 | 97.8 | .
O=C(O)c1cc(-c2ccc3c(c2)OCO3)nc2ccccc12 | -2.4 | 5.0 | i | -0.1 | 92.3 | .
